Experimental data published in ChEMBL document CHEMBL3112507 (Bioorg Med Chem, 2014).
Calls of active or inactive are those of the source. No cut-off for these calls is given here.

Legend:
[1] = target: Phospholipase A2 (Homo sapiens) (UniProt P04054); test: Inhibition of PLA2 (unknown origin) by Ellman's method
[2] = target: T1, Polyunsaturated fatty acid 5-lipoxygenase (Homo sapiens) (UniProt P09917); test: Inhibition of 5-LOX (unknown origin) using arachidonic acid as substrate at 1 uM after 5 mins by EIA
T1 sequence (whole entry): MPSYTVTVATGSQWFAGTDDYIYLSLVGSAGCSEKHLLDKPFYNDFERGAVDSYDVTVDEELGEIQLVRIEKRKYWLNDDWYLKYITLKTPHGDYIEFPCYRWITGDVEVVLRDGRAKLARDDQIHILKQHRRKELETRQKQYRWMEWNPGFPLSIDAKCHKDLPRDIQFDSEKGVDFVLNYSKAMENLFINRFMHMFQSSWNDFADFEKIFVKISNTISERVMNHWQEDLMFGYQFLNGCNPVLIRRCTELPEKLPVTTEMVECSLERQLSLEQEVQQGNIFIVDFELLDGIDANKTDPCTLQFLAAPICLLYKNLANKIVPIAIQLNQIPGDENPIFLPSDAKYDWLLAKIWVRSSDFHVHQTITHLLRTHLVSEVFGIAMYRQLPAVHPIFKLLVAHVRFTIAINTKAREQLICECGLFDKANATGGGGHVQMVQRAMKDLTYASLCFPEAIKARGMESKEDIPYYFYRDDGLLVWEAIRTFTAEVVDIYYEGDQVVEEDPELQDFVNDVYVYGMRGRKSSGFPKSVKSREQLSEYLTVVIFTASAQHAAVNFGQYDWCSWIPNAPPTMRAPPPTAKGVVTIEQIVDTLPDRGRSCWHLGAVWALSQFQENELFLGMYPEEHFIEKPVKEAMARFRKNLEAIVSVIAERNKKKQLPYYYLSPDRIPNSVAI
Summary of the method: (§1)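 Test compounds dissolved in DMSO at 0.01, 0.1, 1, 10 and 100 µM. Each was added to 5-LOX enzyme in assay buffer, and the reaction was started with arachidonic acid substrate. Plates were shaken 5 min, chromogen was added, shaken 5 min more, then read at 490 nm. Blanks were buffer plus AA; positive controls were enzyme plus AA. Run in duplicate, means with deviation <5% used. Percent inhibition was calculated from lipoxygenase activity; IC50 derived from the concentration series.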

[3] = target: T1, Polyunsaturated fatty acid 5-lipoxygenase (Homo sapiens); test: Inhibition of 5-LOX (unknown origin) using arachidonic acid as substrate at 10 uM after 5 mins by EIA; summary of the method: as §1
[4] = target: T2, Polyunsaturated fatty acid 5-lipoxygenase (Homo sapiens, UniProt P09917); test: Inhibition of 5-LOX (unknown origin) using arachidonic acid as substrate after 5 mins by EIA; summary of the method: as §1
T2 sequence (P09917 whole entry): T1 sequence (whole entry)

[5] = target: Prostaglandin G/H synthase 1 (Homo sapiens) (UniProt P23219); test: Inhibition of COX1 (unknown origin) by EIA
[6] = target: T1, Polyunsaturated fatty acid 5-lipoxygenase (Homo sapiens); test: Inhibition of 5-LOX (unknown origin) using arachidonic acid as substrate at 100 uM after 5 mins by EIA; summary of the method: as §1
[7] = target: T1, Polyunsaturated fatty acid 5-lipoxygenase (Homo sapiens); test: Inhibition of 5-LOX (unknown origin) using arachidonic acid as substrate at 0.1 uM after 5 mins by EIA; summary of the method: as §1
[8] = target: T3, Prostaglandin G/H synthase 2 (Homo sapiens) (UniProt P35354); test: Inhibition of COX2 (unknown origin) by EIA
T3 sequence (whole entry): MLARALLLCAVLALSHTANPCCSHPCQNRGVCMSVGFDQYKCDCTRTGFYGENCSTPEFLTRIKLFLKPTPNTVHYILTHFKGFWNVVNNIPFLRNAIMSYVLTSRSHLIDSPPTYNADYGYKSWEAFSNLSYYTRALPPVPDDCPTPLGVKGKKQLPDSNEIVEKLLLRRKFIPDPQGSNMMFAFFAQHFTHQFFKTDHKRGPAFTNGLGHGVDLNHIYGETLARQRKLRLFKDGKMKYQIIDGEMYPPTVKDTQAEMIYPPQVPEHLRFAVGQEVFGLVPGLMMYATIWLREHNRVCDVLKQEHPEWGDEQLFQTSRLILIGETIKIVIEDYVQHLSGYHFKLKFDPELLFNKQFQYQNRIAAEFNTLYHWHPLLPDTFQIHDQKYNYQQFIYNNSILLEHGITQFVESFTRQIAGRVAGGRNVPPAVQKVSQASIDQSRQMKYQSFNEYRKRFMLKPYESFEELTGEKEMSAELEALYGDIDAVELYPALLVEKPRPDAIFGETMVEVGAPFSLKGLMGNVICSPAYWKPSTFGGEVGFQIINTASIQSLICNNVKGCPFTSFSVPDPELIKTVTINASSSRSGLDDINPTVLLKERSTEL

[9] = target: T1, Polyunsaturated fatty acid 5-lipoxygenase (Homo sapiens); test: Inhibition of 5-LOX (unknown origin) using arachidonic acid as substrate at 0.01 uM after 5 mins by EIA; summary of the method: as §1
[10] = target: T2, Polyunsaturated fatty acid 5-lipoxygenase; test: Inhibition of 5-LOX (unknown origin) using arachidonic acid as substrate after 5 mins by EIA in presence of pig liver esterase
Summary of the method: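 Same 5-LOX colorimetric immunoassay kit procedure (compounds at 0.01–100 µM in DMSO, AA substrate, chromogen, 490 nm, duplicates). Ester compounds were first treated with pig liver esterase, extracted per a reported procedure, before addition to the 5-LOX enzyme.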

[11] = Octanol-water partition coefficient, log P of the compound; assay type: physicochemical
[12] = target: T1, Polyunsaturated fatty acid 5-lipoxygenase (Homo sapiens); test: (§2) Inhibition of 5-LOX (unknown origin) by UV-Vis spectrophotometry
Summary of the method: (§3)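 UV–visible spectral titration of the compounds with 5-LOX. Association constant Ka was obtained from 1/(Af−Aobs) = 1/(Af−Afc) + 1/(Ka[Af−Afc][L]). Ki was calculated as IC50/(1+[L]/Kd) using IC50 values from the enzyme immunoassay.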

[13] = target: T2, Polyunsaturated fatty acid 5-lipoxygenase; test: as §2; summary of the method: as §3
[14] = system: HeLa; test: Cytotoxicity against human HeLa cells assessed as cell viability at […] after 15 to 45 hrs by MTT assay; assay type: cell-based

Sequence of Prostaglandin G/H synthase 1 (Homo sapiens) (P23219 whole entry): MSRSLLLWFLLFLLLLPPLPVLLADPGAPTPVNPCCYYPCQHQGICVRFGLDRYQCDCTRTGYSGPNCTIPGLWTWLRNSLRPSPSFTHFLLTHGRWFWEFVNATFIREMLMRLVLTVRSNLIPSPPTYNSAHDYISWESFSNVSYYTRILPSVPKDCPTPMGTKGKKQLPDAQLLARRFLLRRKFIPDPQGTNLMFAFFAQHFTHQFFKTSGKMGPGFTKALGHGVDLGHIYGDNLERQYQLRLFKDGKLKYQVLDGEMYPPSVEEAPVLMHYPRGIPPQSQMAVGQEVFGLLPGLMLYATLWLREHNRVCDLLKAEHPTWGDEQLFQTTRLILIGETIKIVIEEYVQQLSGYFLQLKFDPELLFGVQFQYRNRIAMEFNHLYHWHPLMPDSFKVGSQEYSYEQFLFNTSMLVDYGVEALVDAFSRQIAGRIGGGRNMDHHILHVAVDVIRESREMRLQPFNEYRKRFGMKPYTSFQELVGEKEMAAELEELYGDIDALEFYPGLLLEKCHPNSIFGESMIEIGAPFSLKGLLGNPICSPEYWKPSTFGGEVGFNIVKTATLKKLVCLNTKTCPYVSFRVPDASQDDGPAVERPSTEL
Sequence of Phospholipase A2 (Homo sapiens) (P04054 23-148 limits assumed): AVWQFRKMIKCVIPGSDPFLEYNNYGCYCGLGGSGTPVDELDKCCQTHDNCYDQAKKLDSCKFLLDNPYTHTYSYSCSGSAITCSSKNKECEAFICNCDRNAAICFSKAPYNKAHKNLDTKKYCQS

Compound	inhibition [1]	inhibition [2]	inhibition [3]	IC50 [4]	inhibition [5]	inhibition [6]	inhibition [7]	inhibition [8]	inhibition [9]	IC50 [10]	logP [11]	Ka [12]	Ki [13]	Activity [14]
COC(=O)[C@H]1CCCN1C(=O)C(=O)c1c[nH]c2ccccc12	inactive	40.2%	59.8%	5.46 µM	inactive	60.6%	25.5%	inactive	22.5%					
CC(C)(C)Sc1c(CC(C)(C)C(=O)O)n(Cc2ccc(Cl)cc2)c2ccc(OCc3ccc4ccccc4n3)cc12 [QUIFLAPON]				0.0016 µM										
Cc1ccc(S(=O)(=O)n2cc(C(=O)C(=O)N3CCC[C@@H]3C(=O)O)c3ccccc32)cc1	inactive	53.5%	68.8%	0.6 µM	inactive	74.3%	45%	inactive	27.3%			2.6 ×10⁵ /M	0.51 µM	
COC(=O)[C@@H](Cc1c[nH]c2ccccc12)NC(=O)C(=O)c1c[nH]c2ccccc12	inactive	43.4%	49.8%		inactive	65%	41.1%	inactive	35%					
COC(=O)[C@@H](Cc1c[nH]c2ccccc12)NC(=O)C(=O)c1cn(S(=O)(=O)c2ccc(C)cc2)c2ccccc12	inactive	62.7%	75.5%	0.052 µM	inactive	80.4%	55.3%	inactive	45.5%	0.014 µM	2.34	6.67 ×10⁵ /M	0.037 µM	
COC(=O)CC[C@@H](NC(=O)C(=O)c1c[nH]c2ccccc12)C(=O)OC	inactive	44.8%	51.2%	8.33 µM	inactive	55%	40%	inactive	36%					
Cc1ccc(S(=O)(=O)n2cc(C(=O)C(=O)N[C@H](Cc3c[nH]c4ccccc34)C(=O)O)c3ccccc32)cc1	inactive	67.3%	81.5%	0.01 µM	inactive	85%	56.5%	inactive	51%			3.6 ×10⁵ /M	0.0099 µM	
COC(=O)CNC(=O)C(=O)c1c[nH]c2ccccc12	inactive	47.8%	55.5%	3.5 µM	inactive	70%	46.2%	inactive	40%					
COC(=O)[C@@H](Cc1cnc[nH]1)NC(=O)C(=O)c1cn(S(=O)(=O)c2ccc(C)cc2)c2ccccc12	inactive	45.3%	58.2%	4.33 µM	inactive	63.8%	40.5%	inactive	30%	2.98 µM	1.98	1.01 ×10⁴ /M	4.16 µM	

The next lines start with results.

inhibition [1]	inhibition [2]	inhibition [3]	IC50 [4]	inhibition [5]	inhibition [6]	inhibition [7]	inhibition [8]	inhibition [9]	IC50 [10]	logP [11]	Ka [12]	Ki [13]	Compound	Activity [14]
inactive	67.7%	85%	0.0097 µM	inactive	98%	51.5%	inactive	50%	0.008 µM	2.21	2.32 ×10⁶ /M	0.0095 µM	COC(=O)CNC(=O)C(=O)c1cn(S(=O)(=O)c2ccc(C)cc2)c2ccccc12	Non-toxic
inactive	78.4%	91.2%	0.0086 µM	inactive	97.5%	63.5%	inactive	57.4%			2.07 ×10⁶ /M	0.0084 µM	Cc1ccc(S(=O)(=O)n2cc(C(=O)C(=O)NCC(=O)O)c3ccccc32)cc1	Non-toxic
inactive	48.7%	55.5%	2.8 µM	inactive	64.7%	28.5%	inactive	20%			3.7 ×10⁴ /M	2.53 µM	Cc1ccc(S(=O)(=O)n2cc(C(=O)C(=O)N[C@H](Cc3cnc[nH]3)C(=O)O)c3ccccc32)cc1	
inactive	51.8%	60.3%	0.9 µM	inactive	65%	35.2%	inactive	18.5%	0.13 µM	2.12	1.06 ×10⁵ /M	0.82 µM	COC(=O)CC[C@@H](NC(=O)C(=O)c1cn(S(=O)(=O)c2ccc(C)cc2)c2ccccc12)C(=O)OC	
inactive	59.5%	87.6%	0.097 µM	inactive	90.6%	50.5%	inactive	42%			1.1 ×10⁵ /M	0.095 µM	Cc1ccc(S(=O)(=O)n2cc(C(=O)C(=O)N[C@H](CCC(=O)O)C(=O)O)c3ccccc32)cc1	
inactive	40.8%	45.5%		inactive	65%	37.7%	inactive	30%					COC(=O)[C@@H](Cc1cnc[nH]1)NC(=O)C(=O)c1c[nH]c2ccccc12	
inactive	54.5%	69.3%	0.33 µM	inactive	72%	48.7%	inactive	38.5%	0.75 µM	2.19	1.2 ×10⁵ /M	0.32 µM	COC(=O)[C@H]1CCCN1C(=O)C(=O)c1cn(S(=O)(=O)c2ccc(C)cc2)c2ccccc12	
